High-throughput results from PubChem.
This is a sample that favours compounds with a hit; in the whole collection about 1.5% have one here.
APJ agonist: agonists of human APJ apelin receptor; P35414; CHO-K1 APJ PathHunter beta-arrestin, luminescence; 0% DMSO wells, 100% apelin; activation, % at 20 µM; 330,000 compounds, 0.11% hits; AID 2520;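 active = activation more than six SD over the plate average, tested at 20 µM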
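Assay system – PathHunter CHO-K1 APJ (AGTRL-1) beta-arrestin reporter cells · Compound – one dose, 20 µM compound, 1% DMSO · Timing – compound 90 min 25 °C, reagent 1 h · Measured by – luminescence from split beta-galactosidase complementation, Galacton Star/Emerald II substrate · Measure – beta-arrestin recruitment to APJ as agonist activity, luminescent signal · Benchmarks – DMSO vs Apelin-13 10 nM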
CXCR6 block: blocks human CXCR6 beta-arrestin recruitment; O00574; CHO-K1 PathHunter CXCR6 beta-arrestin, luminescence; inhibition, % at 20 µM; 360,000 compounds, 0.36% hits; AID 602244; in the data active = inhibition above about 34%, passing the limit was not always enough;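 note: antagonist mode with CXCL16 agonist at 10 nM final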
Target sequence (O00574 whole entry, looked up): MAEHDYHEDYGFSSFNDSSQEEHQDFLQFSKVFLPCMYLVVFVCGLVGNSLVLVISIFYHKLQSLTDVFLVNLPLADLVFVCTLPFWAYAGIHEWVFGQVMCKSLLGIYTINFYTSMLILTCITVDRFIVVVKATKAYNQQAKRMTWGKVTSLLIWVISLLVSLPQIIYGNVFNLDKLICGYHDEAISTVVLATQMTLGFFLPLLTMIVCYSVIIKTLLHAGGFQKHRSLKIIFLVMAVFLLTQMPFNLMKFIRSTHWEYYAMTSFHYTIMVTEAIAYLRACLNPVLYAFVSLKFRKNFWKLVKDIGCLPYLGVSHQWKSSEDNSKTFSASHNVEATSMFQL
APJ antag: antagonists of human APJ apelin receptor; P35414; CHO-K1 APJ beta-arrestin complementation, luminescence; inhibition, % at 20 µM; 330,000 compounds, 0.32% hits; AID 2521;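 active = inhibition above about 40% at 20 µM, limit read from the data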;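 note: cells challenged with 10 nM apelin-13 agonist together with compound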
CCR6 antagonist: CCR6 (human) receptor antagonism | inhibition, % at 20 µM | 340,000 compounds, 0.49% hits | AID 493098 | CHO-K1 CCR6 PathHunter beta-arrestin, luminescence, CCL20-stimulated | P51684;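 active = compounds whose inhibition of the agonist-driven luminescence signal at 20 µM reaches about 50%, limit read from the data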;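 note: cells stimulated with CCL20 at 14 nM final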
EBI2 block: EBI2 (human) antagonism | EBI2 beta-arrestin recruitment, luminescence, 7a,25-OHC stimulated | inhibition, % at 5 µM | 360,000 compounds, 0.81% hits | AID 651636; in the data active = inhibition above about 38%;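 note: enzyme fragment complementation signal reports receptor beta-arrestin coupling in cells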
CXCR6 confirm: confirmation of human CXCR6 receptor antagonists; shares compounds with CXCR6 block; inhibition, % at 20 µM; 700 compounds, 65% hits; CHO-K1 CXCR6 PathHunter beta-arrestin, luminescence; AID 602409;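 active = mean inhibition over four retests above 40%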;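 note: receptor stimulated with 10 nM CXCL16 agonist; beta-galactosidase fragment complementation upon beta-arrestin recruitment to receptor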
Hits are given with their value; 0 = inactive; - = no result shown.

SMILES | APJ agonist | CXCR6 block | APJ antag | CCR6 antagonist | EBI2 block | CXCR6 confirm
Cc1cn([C@H]2C[C@H](O)[C@@H](/C=C/C(=O)NCCc3cccs3)O2)c(=O)[nH]c1=O | - | 0 | - | - | 0 | -
O=C(COc1ccc(Br)cc1Cl)NC(=S)N1CCc2ccccc21 | 0 | 56.9 | 0 | 0 | 0 | 53.4
O=C1NC(=O)C2(CCCc3c([N+](=O)[O-])cccc32)N1 (stereo unspecified) | - | 0 | - | - | 0 | -
Cn1cnc([N+](=O)[O-])c1S(=O)(=O)c1ccc(Cl)cc1 | - | 41.7 | - | 0 | 0 | 68.8
O=C(CCNC(=O)c1ccco1)NCCc1ccc(Cl)cc1 | 0 | 40 | 0 | 0 | 0 | 0
C=CCN(CC=C)Cc1cc(=O)oc2ccc3ccccc3c12 | - | 0 | - | - | 0 | -
COc1ccc(C(=O)NC(=S)Nc2ccc([N+](=O)[O-])cc2C)cc1OC | 0 | 50 | 0 | 68 | 0 | 55
CC(C)c1ccc(-n2nnnc2SCc2nc(N)nc(N)n2)cc1 | - | 0 | - | - | 0 | -
Clc1nc(-c2ccccn2)nc2scc(-c3ccccc3)c12 | 0 | 51 | 0 | 0 | 61 | 0
COCCNC(=O)C1(C)CCCN(C(=O)c2c(F)ccc(C)c2F)C1 (stereo unspecified) | - | 0 | - | - | 0 | -
COc1ccc(N(CC(=O)NC2CCCC2)S(=O)(=O)c2c(C)[nH]c(=O)[nH]c2=O)cc1 | 0 | 35.3 | 0 | 0 | 0 | 0
CC(CN1CCCC1)OC(=O)c1ccc(Cl)cc1 (stereo unspecified) | 0 | 84.1 | 0 | 0 | 0 | 0
C/C(=N\Nc1nc2ccccc2[nH]1)c1cc2ccccc2o1 | 0 | 0 | 0 | 0 | 0 | -
COc1cc2cc(C(c3nnnn3C3CCCC3)N3CCCCC3)c(=O)[nH]c2cc1OC (stereo unspecified) | 0 | 0 | 0 | 0 | 0 | -
CC(Oc1cccc(Br)c1)C(=O)NNC(=O)c1ccccn1 (stereo unspecified) | 0 | 52.1 | 0 | 0 | 0 | 55.9
CC(NC(=O)Oc1cccc2ccccc12)c1ccccc1 (stereo unspecified) | - | 0 | - | 0 | 0 | -
COc1ccc(OC)c(/C=C/c2ccc3cccc(O)c3n2)c1 | 0 | 48 | 0 | - | 0 | 59
CCCC[C@@H]1Cc2[nH][nH]c(=O)c2[C@H](c2ccc(C(C)C)cc2)O1 | - | 0 | - | - | 0 | -
CCC1(CCC(C)C)SC(N)=NC1=O (stereo unspecified) | - | 0 | - | 0 | 0 | -
COCCCn1c(N)c(-c2nc3ccccc3n2C)c2nc3ccccc3nc21 | 0 | 43 | 0 | - | 0 | 65
CCc1c(C(=O)N/N=C/c2ccc(OCc3ccc(F)cc3)c(OC)c2)nnn1-c1nonc1N | 0 | 0 | 0 | 0 | 0 | -
CCCOC(=O)C1=C(C)NC2=C(C(=O)CCC2)C1c1cccs1 (stereo unspecified) | 0 | 0 | 0 | 0 | 0 | -
O=C(NCc1ccco1)c1nc2ccccc2s1 | 0 | 40.7 | 0 | 0 | 0 | 0
Nc1nc(COc2ccccc2)cs1 | 0 | 59.3 | 0 | 0 | 0 | 0
COc1cc(S(=O)(=O)NC2CCCC2)c(OC)cc1Cl | 0 | 46 | 0 | 0 | 0 | 0
SMILES | APJ agonist | CXCR6 block | APJ antag | CCR6 antagonist | EBI2 block | CXCR6 confirm
Cc1ccc(Oc2ccccc2NC(=O)CN2C(=O)NC3(CCCC3)C2=O)cc1 | 0 | 43 | 0 | 0 | 0 | 0
Cc1ccc(NC(=O)C2=C(c3ccccc3)S(=O)(=O)CCS2(=O)=O)cc1 | 0 | 48 | 0 | - | 0 | 53
CCCC(=O)OCCNc1cc(SCCC(=O)OC)c2nonc2c1[N+](=O)[O-] | 0 | 49.8 | 0 | 62.2 | 0 | 63.1
CCN(c1ccccc1C(=O)O)S(=O)(=O)c1ccc2[nH]c(=O)[nH]c2c1 | 0 | 39 | 0 | 0 | 0 | 0
O=C(N/N=C/c1ccccc1Cl)c1ccncc1 | 0 | 0 | 0 | 0 | 0 | -
C=CC[C@H](CC(=O)N(CCO)Cc1ccccc1)C(=O)N[C@H](COC(=O)[C@H](CC=C)CC(=O)OC(C)(C)C)Cc1ccccc1 | 0 | 42.5 | 0 | 0 | 0 | 0
Cn1ccnc1Sc1cc(NCCCO)c([N+](=O)[O-])c2nonc12 | 0 | 0 | 0 | 0 | 0 | -
C/C(=N\Nc1nc2ccccc2[nH]1)c1ccccn1 | 0 | 42 | 0 | - | 0 | 70
C[C@@H]1CCCCO[C@@H](CN(C)Cc2ccc(C(F)(F)F)cc2)[C@@H](C)CN([C@H](C)CO)C(=O)c2cc(N(C)C)ccc2O1 | - | 0 | - | - | 0 | -
COc1ccc(N=Nc2nc3ccc(Br)cc3n2C)cc1 | - | 0 | - | 0 | 0 | -
CCN(CC(=O)NC(C)(C)C)Cc1nc2c(Br)cc(Br)cc2c(=O)[nH]1 | 0 | 54 | 0 | - | 0 | 56
